The test system of one series is Mus musculus. The experiment in a line: Toxicity in mouse ascites sarcoma 180 cells allografted ddN mouse at 3 mg/kg/day for 5 days administered 24 hrs after tumor inoculation measured 7th day after tumor inoculation. The series is classed as organism-based. The following applies: in vivo.
Regarding `O=C1C=CC(=O)C1`, the Activity entry was “Toxic”.

Another series has as its system Sarcoma-180. The experiment in a line: Antitumor activity against mouse ascites Sarcoma 180 cells allografted in ddN mouse assessed as percentage of total packed cell volume ratio at 10 mg/kg/day for 5 days administered 24 hrs after tumor inoculation measured 7th day after tumor inoculation. In kind it is functional.
Details: not given
An outline of the steps:
(§1)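 Compound given by injection once daily for 5 days, beginning 24 h after S-180 tumor inoculation. Antitumor activity was scored from the total packed cell volume ratio (TPCV %) on day 7 after inoculation.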
As to `COc1ccc(C=C2C(=O)C=CC2=O)cc1`, the Activity is recorded as 0%.
Take `COc1ccc(C=C2C(=O)C=CC2=O)cc1O`: the Activity stood at 0%.
In the case of `COc1cc(C=C2C(=O)C=CC2=O)cc(OC)c1OCc1ccccc1`, the Activity is on record as 11%.
As to `COc1cc(C=C2C(=O)C=CC2=O)cc(OC)c1OC`, the Activity was 0%.
Take `COc1ccc(C=C2C(=O)C=CC2=O)cc1OC`: the Activity turned out to be 0%.
`O=C1C=CC(=O)C1=Cc1ccc(O)cc1`: the Activity was determined as 0%.
The same measure, in the same setting: for `COc1cc(C=C2C(=O)C=CC2=O)cc(OC)c1O` the value was 0%; for `COc1cc(C=C2C(=O)C=CC2=O)ccc1OCc1ccccc1`, 11%.
As to `O=C1C=CC(=O)C1=C/C=C/c1ccccc1`, the Activity worked out at 0%.

The next series has as its system Sarcoma-180. Description: Antitumor activity against mouse ascites Sarcoma 180 cells allografted in ddN mouse assessed as percentage of total packed cell volume ratio at 100 mg/kg/day for 5 days administered 24 hrs after tumor inoculation measured 7th day after tumor inoculation. In kind it is functional.
Details: not given
The essentials: as §1
In the case of `COc1cc(/C=C2\CC(C)C/C(=C\c3cc(OC)c(OCc4ccccc4)c(OC)c3)C2=O)cc(OC)c1OCc1ccccc1` (stereo not given), the Activity was found to be 66%.
Still for that read-out and setting: for `COc1ccc(C=C2C(=O)c3ccccc3C2=O)cc1OC` the value was 41%; for `COc1cc(C=C2C(=O)c3ccccc3C2=O)cc(OC)c1O`, 11%; for `O=C1C(=Cc2ccc(O)cc2)C(=O)c2ccccc21`, 66%.
For the compound `COc1cc(/C=C2\CC(C)C/C(=C\c3ccc(OCc4ccccc4)c(OC)c3)C2=O)ccc1OCc1ccccc1` (stereo not given), the Activity is given as 66%.
Turning to `COc1cc(/C=C2\CCC/C(=C\c3cc(OC)c(O)c(OC)c3)C2=O)cc(OC)c1O`, the Activity is 66%.
`COc1cc(C=C2C(=O)c3ccccc3C2=O)ccc1O`: the Activity stood at 0%.
As to `COc1cc(/C=C2\CCC/C(=C\c3ccc(OCc4ccccc4)c(OC)c3)C2=O)ccc1OCc1ccccc1`, the Activity was determined as 66%.
`COc1cc(/C=C2\CCC(C)/C(=C\c3cc(OC)c(O)c(OC)c3)C2=O)cc(OC)c1O` (stereo not given): the Activity was 66%.
As to `COc1cc(/C=C2\CCC(C)/C(=C\c3ccc(O)c(OC)c3)C2=O)ccc1O` (stereo not given), the Activity is on record as 66%.
On to `O=C1CC(=O)c2ccccc21`, for which the Activity worked out at 11%.
Same read-out and setting: for `COc1cc(/C=C2\CCC/C(=C\c3ccc(O)c(OC)c3)C2=O)ccc1O` [CYCLOVALONE] the value was 66%; for `COc1cc(/C=C2\CCC(C)/C(=C\c3cc(OC)c(OCc4ccccc4)c(OC)c3)C2=O)cc(OC)c1OCc1ccccc1` (stereo not given), 66%.
The same measure, in the same setting: with `COc1cc(C=C2C(=O)c3ccccc3C2=O)ccc1OCc1ccccc1` the figure was 66%; with `COc1cc(/C=C2\CC/C(=C\c3cc(OC)c(OCc4ccccc4)c(OC)c3)C2=O)cc(OC)c1OCc1ccccc1`, 66%.
Take `COc1cc(/C=C2\CC/C(=C\c3ccc(OCc4ccccc4)c(OC)c3)C2=O)ccc1OCc1ccccc1`: the Activity is given as 66%.
On the same count and under the same terms, for `COc1cc(C=C2C(=O)c3ccccc3C2=O)cc(OC)c1OCc1ccccc1` the value was 66%; for `COc1cc(/C=C2\CCC/C(=C\c3cc(OC)c(OCc4ccccc4)c(OC)c3)C2=O)cc(OC)c1OCc1ccccc1`, 66%.
Still for that read-out and setting: for `O=C1C(=C/C=C/c2ccccc2)C(=O)c2ccccc21` the value was 66%; for `COc1cc(/C=C2\CC(C)C/C(=C\c3ccc(O)c(OC)c3)C2=O)ccc1O` (stereo not given), 66%; for `COc1cc(/C=C2\CC/C(=C\c3cc(OC)c(O)c(OC)c3)C2=O)cc(OC)c1O`, 66%.
In the case of `COc1ccc(C=C2C(=O)c3ccccc3C2=O)cc1`, the Activity amounted to 66%.
Turning to `COc1cc(/C=C2\CCC(C)/C(=C\c3ccc(OCc4ccccc4)c(OC)c3)C2=O)ccc1OCc1ccccc1` (stereo not given), the Activity came out at 66%.
As to `COc1cc(/C=C2\CC/C(=C\c3ccc(O)c(OC)c3)C2=O)ccc1O`, the Activity is given as 66%.
Take `COc1cc(/C=C2\CC(C)C/C(=C\c3cc(OC)c(O)c(OC)c3)C2=O)cc(OC)c1O` (stereo not given): the Activity worked out at 66%.
Same read-out and setting: for `COc1ccc(C=C2C(=O)c3ccccc3C2=O)cc1O` the value was 41%; for `COc1cc(/C=C2\CCC(C)/C(=C\c3cc(OC)c(OC)c(OC)c3)C2=O)cc(OC)c1OC` (stereo not given), 66%.
`COc1cc(/C=C/C=C2C(=O)c3ccccc3C2=O)ccc1O`: the Activity is reported as 66%.
The same measure, in the same setting: with `COc1cc(C=C2C(=O)c3ccccc3C2=O)cc(OC)c1OC` the figure was 41%.

Another series concerns Sarcoma-180. The experiment in a line: Antitumor activity against mouse ascites Sarcoma 180 cells allografted in ddN mouse assessed as percentage of total packed cell volume ratio at 3 mg/kg/day for 5 days administered 24 hrs after tumor inoculation measured 7th day after tumor inoculation. The series is classed as functional.
Details: not given
The essentials:
as §1
For the compound `COc1cc(C=C2C(=O)C=CC2=O)ccc1O`, the Activity is 0%.

(Values after ChEMBL document CHEMBL3272140, “Structure and antitumor activity relationship of 2-arylidene-4-cyclopentene-1, 3-diones and 2-arylideneindan-1, 3-diones” (J Med Chem, 1976).)
